Active and inactive are the calls of the source. The rule behind the calls is not given here.
Columns and labels:
[1] = Ratio of rate of irreversible step k2 to Ki for subtilisin using fluorogenic Suc-Ala-Ala-Pro-Phe-AMC as substrate by spectrofluorometry
Outline: (§1)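 Run in 0.1 M HEPES, 0.5 M NaCl, 0.03% Triton X-100, pH 7.5, 37 °C, with chymotrypsin at 3 nM or subtilisin at 5 nM. Enzyme added to Suc-Ala-Ala-Pro-Phe-AMC plus excess inhibitor, read at Ex 350/Em 460 nm. k_obs taken from progress curves; k2/Ki derived via a Km-corrected irreversible-inhibition model.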

[2] = Ratio of rate of irreversible step k2 to Ki for chymotrypsin using fluorogenic Suc-Ala-Ala-Pro-Phe-AMC as substrate by spectrofluorometry; outline: as §1
[3] = biological target: T1, Serine protease SplB (Staphylococcus aureus) (UniProt Q53781); assay: Ratio of rate of irreversible step k2 to Ki for Staphylococcus aureus SplB using fluorogenic […] as substrate up to 200 uM by spectrofluorometry
T1 sequence (whole entry): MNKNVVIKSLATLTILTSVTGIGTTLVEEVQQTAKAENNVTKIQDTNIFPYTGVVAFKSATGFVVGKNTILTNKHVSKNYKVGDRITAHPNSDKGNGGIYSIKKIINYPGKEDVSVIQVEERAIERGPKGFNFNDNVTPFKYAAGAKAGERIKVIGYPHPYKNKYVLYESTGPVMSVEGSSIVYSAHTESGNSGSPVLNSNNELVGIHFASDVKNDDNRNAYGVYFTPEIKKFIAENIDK
Outline: (§2)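 Enzyme added to substrate plus excess inhibitor in 0.1 M Tris-HCl, 0.01% Triton X-100, pH 7.6, 37 °C; SplB at 100 nM. Ac-Trp-Glu-Leu-Gln-ACC read at Ex 355/Em 460 nm. Pseudo-first-order k_obs taken from progress curves; k2/Ki fitted using substrate Km.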

Serine protease SplB = biological target: T2, Serine protease SplB (Staphylococcus aureus, UniProt Q53781); assay: Inhibition of Staphylococcus aureus SplB using fluorogenic […] as substrate by spectrofluorometry; outline: as §2
T2 sequence (Q53781 whole entry): T1 sequence (whole entry)

[4] = Inhibition of subtilisin using fluorogenic Suc-Ala-Ala-Pro-Phe-AMC as substrate by spectrofluorometry; outline: as §1
[5] = Inhibition of chymotrypsin using fluorogenic Suc-Ala-Ala-Pro-Phe-AMC as substrate by spectrofluorometry; outline: as §1
[6] = biological target: T1, Serine protease SplB (Staphylococcus aureus); assay: Inhibition of Staphylococcus aureus SplB using fluorogenic […] as substrate up to 200 uM by spectrofluorometry; outline: as §2

SMILES	Ratio [1]	Ratio [2]	Ratio [3]	Ki (Serine protease SplB)	Ki [4]	Ki [5]	inhibition [6]
CC(C)(C)c1ccc(OP(=O)(Oc2ccc(C(C)(C)C)cc2)C(CCC(N)=O)NC(=O)OCc2ccccc2)cc1 (racemic)	< 10 M⁻¹ s⁻¹	< 10 M⁻¹ s⁻¹	< 10 M⁻¹ s⁻¹	> 200 µM	> 200 µM	> 200 µM	inactive
NC(=O)CCC(NC(=O)OCc1ccccc1)P(=O)(Oc1ccccc1)Oc1ccccc1 (racemic)	< 10 M⁻¹ s⁻¹	< 10 M⁻¹ s⁻¹	< 10 M⁻¹ s⁻¹	> 200 µM	> 200 µM	> 200 µM	inactive
CC(C)CC(NC(=O)OCc1ccccc1)C(=O)NC(CCC(N)=O)P(=O)(Oc1ccc(C(C)(C)C)cc1)Oc1ccc(C(C)(C)C)cc1 (racemic)	< 10 M⁻¹ s⁻¹	< 10 M⁻¹ s⁻¹	< 10 M⁻¹ s⁻¹	> 200 µM	> 200 µM	> 200 µM	inactive
COc1ccc(OP(=O)(Oc2ccc(OC)cc2)C(CCC(N)=O)NC(=O)C(CC(C)C)NC(=O)OCc2ccccc2)cc1 (mixture of isomers)	57 M⁻¹ s⁻¹	< 10 M⁻¹ s⁻¹	< 10 M⁻¹ s⁻¹	> 200 µM	35 µM	> 200 µM	inactive
CCc1ccc(OP(=O)(Oc2ccc(CC)cc2)C(CCC(N)=O)NC(=O)C(CC(C)C)NC(=O)OCc2ccccc2)cc1 (mixture of isomers)	< 10 M⁻¹ s⁻¹	< 10 M⁻¹ s⁻¹	< 10 M⁻¹ s⁻¹	> 200 µM	> 200 µM	> 200 µM	inactive
CC(C)CC(NC(=O)OCc1ccccc1)C(=O)NC(CCC(N)=O)P(=O)(Oc1ccccc1)Oc1ccccc1 (mixture of isomers)	< 10 M⁻¹ s⁻¹	< 10 M⁻¹ s⁻¹	< 10 M⁻¹ s⁻¹	> 200 µM	> 200 µM	> 200 µM	inactive
COc1ccc(OP(=O)(Oc2ccc(OC)cc2)C(CCC(N)=O)NC(=O)OCc2ccccc2)cc1 (racemic)	33 M⁻¹ s⁻¹	< 10 M⁻¹ s⁻¹	< 10 M⁻¹ s⁻¹	> 200 µM	111 µM	> 200 µM	inactive
CCc1ccc(OP(=O)(Oc2ccc(CC)cc2)C(CCC(N)=O)NC(=O)OCc2ccccc2)cc1 (racemic)	< 10 M⁻¹ s⁻¹	< 10 M⁻¹ s⁻¹	< 10 M⁻¹ s⁻¹	> 200 µM	> 200 µM	> 200 µM	inactive

From ChEMBL document CHEMBL2163303, “The development of first Staphylococcus aureus SplB protease inhibitors: phosphonic analogues of glutamine” (Bioorg Med Chem Lett, 2012)
